According to PMC6800172 (The American journal of Chinese medicine, 2017):

Assays:
[1] = Stability of dosing preparation in EPTG excipient formula; assay type: physicochemical
[2] = Plasma decursinol by HPLC at 3 h after the last dose in SCID-NSG mice; assay type: in vivo, mouse
How it was run: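 Plasma was collected 3 h after the last daily gavage dose (4.5 mg/mouse in EPTG 3:6:1:20) from tumor-bearing male SCID-NSG mice. Plasma with chrysin internal standard was extracted twice with ethyl acetate, dried and reconstituted in methanol. HPLC used a C18 column at room temperature with a water/acetonitrile gradient (20–90% over 15 min, then 90% for 8 min) and diode-array detection at 330 nm.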

[3] = system: human LNCaP/AR-Luc cells; assay: LNCaP/AR-Luc xenograft growth in SCID-NSG mice; assay type: in vivo; settings: decursinol 4.5 mg/mouse/day gavage, 7 days per week, vs vehicle
How it was run: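 Male SCID-NSG mice (n=20/group) received daily gavage in EPTG 3:6:1:20 (300 μL) starting 7 days before s.c. inoculation of 20,000 LNCaP/AR-Luc cells (1:1 Matrigel:serum-free medium, lower right flank). Caliper measurement twice weekly; volume = (L×W²)/2. Tumors weighed at necropsy. Only the 10 largest tumors per group were analyzed; mean ± SD.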

[4] = Single dose pharmacokinetic study in CD-1 mice; assay type: in vivo; settings: male, CD-1, mouse, plasma, po, 120 mg/kg
How it was run: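 Male CD-1 mice (7 weeks, ≥1 week on AIN-93M diet) were given a single gavage of 120 mg/kg (3 mg/25 g) in 0.2 mL EPTG 3:6:1:5. Groups of 5–7 were killed at 0.1, 0.25, 0.5, 1, 2, 3, 6, 12 and 24 h. Heparinized cardiac blood was spun at 5000 g for 5 min. Plasma was extracted with ethyl acetate and run on HPLC. AUC0–24h was calculated noncompartmentally; mean ± SEM.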

[5] = system: LNCaP/AR-luc xenograft tumor; assay: Histopathology of H&E stained xenograft tumor sections; assay type: in vivo, human; settings: vs vehicle groups within each experiment
How it was run: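 Tumors dissected at necropsy and fixed in neutral-buffered formalin. H&E-stained sections were examined for necrotic areas, hemorrhage and intravascular cancer-cell emboli.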

[6] = system: human LNCaP/AR-Luc cells; assay: Lung metastasis of LNCaP/AR-Luc xenograft by ex vivo bioluminescence imaging; assay type: in vivo; settings: SCID-NSG mice, decursinol 4.5 mg/mouse/day gavage; control 100% (10 out of 10)
[7] = Body weight and organ weight of tumor-bearing SCID-NSG mice; assay type: in vivo; settings: decursinol 4.5 mg/mouse/day
[8] = Subchronic; assay type: in vivo, mouse; settings: for Body Weight / Organ height (Mean ± SD) Brain / Organ height (Mean ± SD) Heart / Organ height (Mean ± SD) Kidney / Organ height (Mean ± SD) Liver / Organ height (Mean ± SD) Lung / Organ height (Mean ± SD) Prostate / Organ height (Mean ± SD) Spleen / Organ height (Mean ± SD) Testes: male CD-1 mice, N=6
How it was run: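 24 male CD-1 mice (acclimated 2 weeks) were stratified by weight into 4 groups (N=6). They were gavaged daily, 7 days/week, for 4 weeks with 80, 120 or 160 mg/kg in EPTG 3:6:1:5, or 200 μL vehicle. Body weight was measured weekly, with the dose adjusted to it. At euthanasia organs were weighed, and plasma taken 3 h after the last dose was assayed by HPLC; […].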

[9] = Subchronic; assay type: in vivo, mouse; settings: 4 weeks; for Plasma biochemistry (Mean ± SD) ALB / Plasma biochemistry (Mean ± SD) ALP / Plasma biochemistry (Mean ± SD) ALT / Plasma biochemistry (Mean ± SD) AST / Plasma biochemistry (Mean ± SD) Amy / Plasma biochemistry (Mean ± SD) BUN / Plasma biochemistry (Mean ± SD) Chol / Plasma biochemistry (Mean ± SD) Gluc / Plasma biochemistry (Mean ± SD) T.Bili: male CD-1 mice, N=6
How it was run: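 After 4 weeks of daily gavage (80, 120 or 160 mg/kg in EPTG 3:6:1:5, or vehicle) in male CD-1 mice, heparinized blood was taken by cardiac puncture at euthanasia. Plasma ALT, AST, ALP, albumin, amylase, BUN, creatinine, glucose, cholesterol and total bilirubin were measured by a veterinary diagnostic laboratory.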

[10] = DOH-3: 3 mg per 25 g body weight (120 mg/kg) daily gavage, 4 weeks
[11] = DOH-4: 4 mg per 25 g body weight (160 mg/kg) daily gavage, 4 weeks
[12] = DOH-3: 3 mg per 25 g body weight (120 mg/kg) daily gavage
[13] = DOH-4: 4 mg per 25 g body weight (160 mg/kg) daily gavage

- time in uniformly dispersed state after dilution from stock concentrate ([1]; EPTG (3:6:1:20) formula): ≤ 20 min
- time remaining as clear solution ([1]; new EPTG (3:6:1:5)): more than 1 hour
- plasma decursinol level, decursinol dosing over equi-molar D/DA dosing ([2]; SCID-NSG mice, 3 hours after the last dose): 1.7 folds
- concentration at 3 h ([2]; male, SCID-NSG, mouse, plasma, oral, 4.5 mg/mouse): 4100 ng/mL
- AUC(0-t) [4]: 193 µg·h/mL
- plasma decursinol level (3 h post last dose) ([8]; CD-1 mice, 80, 120, and 160 mg decursinol/kg daily gavage, 4 weeks, EPTG 3:6:1:5): increase in a dose-dependent manner
- weights of liver, kidney, prostate, spleen, lung, heart, testes and brain ([8]; CD-1 mice, subchronic dosing 4 weeks, 80-160 mg/kg): did not affect
- Organ height (Mean ± SD) Brain [8, 10]: 0.53 ± 0.03 g
- Organ height (Mean ± SD) Heart [8, 10]: 0.19 ± 0.01 g
- Organ height (Mean ± SD) Kidney [8, 10]: 0.59 ± 0.08 g
- Organ height (Mean ± SD) Liver [8, 10]: 1.58 ± 0.14 g
- Organ height (Mean ± SD) Lung [8, 10]: 0.20 ± 0.02 g
- Organ height (Mean ± SD) Prostate [8, 10]: 0.10 ± 0.02 g
- Organ height (Mean ± SD) Spleen [8, 10]: 0.09 ± 0.02 g
- Organ height (Mean ± SD) Testes [8, 10]: 0.25 ± 0.03 g
- Organ height (Mean ± SD) Brain [8, 11]: 0.53 ± 0.02 g
- Organ height (Mean ± SD) Heart [8, 11]: 0.20 ± 0.01 g
- Organ height (Mean ± SD) Kidney [8, 11]: 0.60 ± 0.08 g
- Organ height (Mean ± SD) Liver [8, 11]: 1.54 ± 0.17 g
- Organ height (Mean ± SD) Lung [8, 11]: 0.22 ± 0.01 g
- Organ height (Mean ± SD) Prostate [8, 11]: 0.12 ± 0.02 g
- Organ height (Mean ± SD) Spleen [8, 11]: 0.09 ± 0.02 g
- Organ height (Mean ± SD) Testes [8, 11]: 0.24 ± 0.05 g
- Plasma biochemistry (Mean ± SD) ALB [9, 12]: 2.7 ± 0.2 g/dL
- Plasma biochemistry (Mean ± SD) ALP [9, 12]: 47.2 ± 14.6 U/L
- Plasma biochemistry (Mean ± SD) Amy [9, 12]: 780.2 ± 70.1 U/L
- Plasma biochemistry (Mean ± SD) BUN [9, 12]: 12.3 ± 2.5 mg/dL
- Plasma biochemistry (Mean ± SD) Chol [9, 12]: 182.0 ± 38.8 mg/dL
- Plasma biochemistry (Mean ± SD) Gluc [9, 12]: 367.3 ± 69.0 mg/dL
- Plasma biochemistry (Mean ± SD) T.Bili [9, 12]: 0.27 ± 0.05 mg/dL
- Plasma biochemistry (Mean ± SD) ALB [9, 13]: 2.3 ± 0.3 g/dL
- Plasma biochemistry (Mean ± SD) ALP [9, 13]: 45.5 ± 9.1 U/L
- Plasma biochemistry (Mean ± SD) Amy [9, 13]: 668.0 ± 117.1 U/L
- Plasma biochemistry (Mean ± SD) BUN [9, 13]: 14.0 ± 2.2 mg/dL
- Plasma biochemistry (Mean ± SD) Chol [9, 13]: 161.0 ± 20.5 mg/dL
- Plasma biochemistry (Mean ± SD) Gluc [9, 13]: 408.3 ± 130.0 mg/dL
- Plasma biochemistry (Mean ± SD) T.Bili [9, 13]: 0.32 ± 0.10 mg/dL
Structure (SMILES): CC1(C)Oc2cc3oc(=O)ccc3cc2C[C@@H]1O [decursinol]
- decreased LNCaP/AR-Luc xenograft tumor growth (top 10 tumors) [3]: 75%
- necrosis extent in tumor sections [5]: did not noticeably differ
- lung metastasis rate [6]: 60%
- weight of liver, kidney, testes and prostate at study termination ([7]; SCID-NSG mice, vs vehicle- or D/DA-treated mice): not statistically different
- Body Weight ([7]; tumor-bearing SCID-NSG mice, noticeable at 7-8 weeks of treatment): progressive body weight disadvantage
- body weight change ([8]; CD-1 mice, daily gavage as high as 4 mg/25 g or 160 mg per kg, 4 weeks): did not cause body weight change
- Body Weight [8, 10]: 35.97 ± 2.10 g
- Body Weight [8, 11]: 35.38 ± 1.71 g
- plasma biochemistry (ALP, AST, ALT, Amy, ALB, BUN, Gluc, Chol, T. Bili) ([9]; CD-1 mice, among the 4 groups): not statistically different
- Plasma biochemistry (Mean ± SD) ALT [9, 12]: 34.3 ± 21.7 U/L
- Plasma biochemistry (Mean ± SD) AST [9, 12]: 82.5 ± 29.6 U/L
- Plasma biochemistry (Mean ± SD) ALT [9, 13]: 21.0 ± 7.6 U/L
- Plasma biochemistry (Mean ± SD) AST [9, 13]: 72.3 ± 29.9 U/L
